Laboratory results taken from ChEMBL document CHEMBL1165859, “Synthesis, antiproliferative, acute toxicity and assessment of antiandrogenic activities of some newly synthesized steroidal lactams” (Eur J Med Chem, 2010).
The source made the active and inactive calls. The rule behind the calls is not given here.

What was measured:
[1] = tested on: DU-145; assay: Antiproliferative activity against human DU145 cells assessed as growth inhibition after 48 hrs by MTT assay; assay type: functional, cell-based; settings: DU-145, 48 h
Procedure, shortened: (§1)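 DU-145 cells grown in DMEM with 10% heat-inactivated FBS and streptomycin/penicillin at 37 °C, 5% CO2. Cells seeded at 5×10³/well and left to attach 24 h. Compounds in ethanol, final 0.01, 0.5, 1.0, 2.0 and 5.0 µg/mL, given in triplicate for 48 h. MTT added for 4 h, formazan dissolved in DMSO, A570 read. Viability is A(test)/A(control)×100, mean ± SEM of 3 experiments. IC50 taken from a linear log dose–response fit.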

[2] = tested on: DU-145; assay: Antiproliferative activity against human DU145 cells assessed as growth inhibition at 0.01 ug/mL after 48 hrs by MTT assay relative to control; assay type: functional; settings: for inhibition of growth at 0.01 µg/mL: DU-145, 48 h, read-out: GI; procedure, shortened: as §1
[3] = tested on: Rattus norvegicus; assay: Antiandrogenic activity in Sprague-Dawley rat assessed as increase of serum testosterone level at 40 mg/kg, ip equimolar dose of finasteride after 6 hrs by ELISA; assay type: functional
Procedure, shortened: (§2)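 Intact male Sprague Dawley rats (200–250 g), 5 per group. Compounds suspended in olive oil:ethanol (95:5), single intraperitoneal dose equimolar to 40 mg/kg finasteride; controls received vehicle alone. Blood taken by cardiac puncture under diethyl ether anaesthesia 6 h after dosing. Serum testosterone measured by competitive ELISA (T-antibody-coated wells, HRP-T conjugate, 4 h at 37 °C, H2O2 substrate 20 min, H2SO4 stop) at 450 nm. Results are mean ± SEM.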

[4] = tested on: DU-145; assay: Antiproliferative activity against human DU145 cells assessed as growth inhibition at 1 ug/mL after 48 hrs by MTT assay relative to control; assay type: functional; settings: for inhibition of growth at 1 µg/mL: DU-145, 48 h, read-out: GI; procedure, shortened: as §1
[5] = tested on: DU-145; assay: Antiproliferative activity against human DU145 cells assessed as growth inhibition at 2 ug/mL after 48 hrs by MTT assay relative to control; assay type: functional; settings: for inhibition of growth at 2 µg/mL: DU-145, 48 h, read-out: GI; procedure, shortened: as §1
[6] = tested on: DU-145; assay: Antiproliferative activity against human DU145 cells assessed as growth inhibition at 5 ug/mL after 48 hrs by MTT assay relative to control; assay type: functional; settings: for inhibition of growth at 5 µg/mL: DU-145, 48 h, read-out: GI; procedure, shortened: as §1
[7] = tested on: DU-145; assay: Antiproliferative activity against human DU145 cells assessed as growth inhibition at 0.5 ug/mL after 48 hrs by MTT assay relative to control; assay type: functional; settings: for inhibition of growth at 0.5 µg/mL: DU-145, 48 h, read-out: GI; procedure, shortened: as §1
[8] = Cytotoxicity against Balb/C mouse macrophages assessed as cell viability at 5 ug/ml after 24 hrs by MTT assay; assay type: cell-based, Macrophage; settings: read-out: Activity
[9] = Cytotoxicity against Balb/C mouse macrophages assessed as cell viability after 24 hrs by MTT assay; assay type: cell-based; settings: Macrophage
[10] = tested on: Rattus norvegicus; assay: Antiandrogenic activity in ip dosed Sprague-Dawley rat assessed as increase of serum testosterone level after 6 hrs by ELISA (reference value: 0.742 +/- 0.07 ng/ml); assay type: functional; procedure, shortened: as §2

SMILES	IC50 [1] [µM]	inhibition of growth at 0.01 µg/mL [2] [%]	Activity [3]	inhibition of growth at 1 µg/mL [4] [%]	inhibition of growth at 2 µg/mL [5] [%]	inhibition of growth at 5 µg/mL [6] [%]	inhibition of growth at 0.5 µg/mL [7] [%]	growth inhibition (GI) [2]	viability at 24 h, 5 ug/ml [8] [%]	Activity ([3]; route intraperitoneal) [ng/mL]	growth inhibition (GI) [4]	growth inhibition (GI) [5]	growth inhibition (GI) [6]	growth inhibition (GI) [7]	LC50 [9] [µM]	Activity [10] [ng/mL]
C[C@]12CC[C@H](OC(=O)c3ccc([N+](=O)[O-])cc3)CC1=CC[C@@H]1[C@@H]2CC[C@]2(C)NC(=O)CC[C@@H]12	5.2	33.9	Active	57.9	73.5	88.9	41.4	–	–	–	–	–	–	–	–	–
C[C@]12CC[C@H](OC(=O)CCl)CC1=CC[C@@H]1[C@@H]2CC[C@]2(C)NC(=O)CC[C@@H]12	–	–	–	–	–	–	–	inactive	6	0.82	inactive	inactive	inactive	inactive	–	–
C[C@]12CC[C@H](OC(=O)COc3ccccc3)CC1=CC[C@@H]1[C@@H]2CC[C@]2(C)NC(=O)CC[C@@H]12	–	–	Active	–	–	–	–	inactive	–	–	inactive	inactive	inactive	inactive	–	–
C[C@]12CC[C@H](OC(=O)c3ccccc3)CC1=CC[C@@H]1[C@@H]2CC[C@]2(C)NC(=O)CC[C@@H]12	9.5	28.1	Active	38.8	45	63.6	35.7	–	–	–	–	–	–	–	–	–
C[C@]12CC[C@H](OC(=O)c3ccc(O)cc3)CC1=CC[C@@H]1[C@@H]2CC[C@]2(C)NC(=O)CC[C@@H]12	5.7	30.7	Active	59.2	65.6	69.5	51.4	–	–	–	–	–	–	–	–	–
COc1ccc(C(=O)O[C@H]2CC[C@@]3(C)C(=CC[C@@H]4[C@@H]3CC[C@]3(C)NC(=O)CC[C@@H]43)C2)cc1	15.1	17.4	–	21.3	33.9	43	25.2	–	–	1.05	–	–	–	–	–	–
Cc1ccc(C(=O)O[C@H]2CC[C@@]3(C)C(=CC[C@@H]4[C@@H]3CC[C@]3(C)NC(=O)CC[C@@H]43)C2)cc1	7.5	21.6	Active	40.7	68.1	77	29.5	–	–	–	–	–	–	–	–	–
C[C@]12CC[C@H](OC(=O)Cc3ccccc3)CC1=CC[C@@H]1[C@@H]2CC[C@]2(C)NC(=O)CC[C@@H]12	7.1	–	Active	–	48.3	73.1	–	inactive	–	–	inactive	–	–	inactive	26	–
C[C@]12CC[C@H](OC(=O)c3ccc(Cl)cc3)CC1=CC[C@@H]1[C@@H]2CC[C@]2(C)NC(=O)CC[C@@H]12	8.3	19	Active	42.2	49.4	67.6	27.9	–	6	–	–	–	–	–	–	–
C[C@]12CC[C@H](O)CC1=CC[C@@H]1[C@@H]2CC[C@]2(C)NC(=O)CC[C@@H]12	–	–	Active	–	–	–	–	inactive	–	–	inactive	inactive	inactive	inactive	–	–
C[C@]12CC[C@H](OC(=O)c3ccc(N)cc3)CC1=CC[C@@H]1[C@@H]2CC[C@]2(C)NC(=O)CC[C@@H]12	7.1	30.5	Active	45	48	82.4	43.4	–	–	–	–	–	–	–	–	–
CC(C)(C)NC(=O)[C@H]1CC[C@H]2[C@@H]3CC[C@H]4NC(=O)C=C[C@]4(C)[C@H]3CC[C@]12C [FINASTERIDE]	3.9	5	–	16.5	36	78.5	8.83	–	–	–	–	–	–	–	–	1.26
